The test system of data set [1] is SARS-CoV-2. The data set is described as follows: Antiviral activity against SARS-Cov2 […] infected in Calu-3 cells assessed as viral plaque reduction. It counts as functional, organism-based. To be noted: Severe acute respiratory syndrome coronavirus 2, Calu-3.
The subject of data set [2] is SARS-CoV-2. Description: Antiviral activity against SARS-Cov2 […] infected in Calu-3 cells assessed as reduction in viral particle release measured after 24 hrs. It counts as functional, organism-based. As to conditions: Severe acute respiratory syndrome coronavirus 2, Calu-3, 24 h.
Data set [3] relates to SARS-CoV-2. Description: Antiviral activity against SARS-CoV-2-GHB-03021/2020 infected in African green monkey Vero E6 cells assessed as reduction in cytopathic effect pre-infected with virus on day 0 followed by compound addition on day 1 and measured after 4 days post infection in presence of CP-100356 by MTS assay. It counts as functional, organism-based. To be noted: Severe acute respiratory syndrome coronavirus 2, GHB-03021/2020, Vero C1008. In general terms: Protection from cytopathic effect is a common read-out in antiviral testing.

Data set [4] relates to SARS-CoV-2. The data set is described as follows: Antiviral activity against SARS-CoV-2-BetaCoV/belgium/GHB-03021/2020 infected in human Huh-7 cells assessed as reduction in cytopathic effect pre-infected with virus on day 0 followed by compound addition on day 1 and measured after 4 days post infection by MTT assay. To be noted: Severe acute respiratory syndrome coronavirus 2, BetaCoV/belgium/GHB-03021/2020, Huh-7. In kind it is functional, organism-based.

Data set [5] concerns SARS-CoV-2. The data set is described as follows: Antiviral activity against SARS-CoV-2-alphaB.1.1.7 infected in human A549 cells expressing ACE2 and TMPRSS2 assessed as reduction in cytopathic effect pre-infected with virus on day 0 followed by compound addition on day 1 and measured after 4 days post infection by MTS assay. It counts as functional, organism-based. To be noted: Severe acute respiratory syndrome coronavirus 2, alphaB.1.1.7, A549.

Data set [6] has as its system Vero C1008. The data set is described as follows: Cytotoxicity against African green monkey Vero E6 cells assessed as reduction in cell viability. It counts as toxicity, cell-based. As to conditions: chlorocebus sabaeus. In a few lines: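 VeroE6-eGFP cells maintained in DMEM with 10% FBS and G418. Compound toxicity measured without virus by standard MTS assay in parallel with the antiviral test. At least two independent dose–response curves.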

Data set [7] is described as follows: Tmax in CD-1 mouse plasma at 25 mg/kg, INH using nebulizer measured at 0.25 to 24 hrs. It counts as ADME, organism-based. As to conditions: in vivo, inhaled_or_intranasal, time 0.25-24 hrs. The procedure, abridged:
(§1)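 Male outbred CD-1 mice, 4 weeks old. Compound in a DOPS liposomal formulation (1 mM DOPS final), 25 mg/kg by nebulizer inhalation. Mice euthanized at 0.25, 0.5, 1, 2, 4, 8 and 24 h for heart blood (EDTA plasma), bronchoalveolar lavage and lung homogenate. ELF levels derived from BALF by urea method; non-compartmental PK analysis.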

A short description of data set [8]: Cmax in CD-1 mouse plasma at 25 mg/kg, INH using nebulizer measured at 0.25 to 24 hrs. In kind it is ADME, organism-based. Also noted: dose 25 mg/kg, time 0.25-24 hrs, route inh. To be noted: in vivo, inhaled_or_intranasal. In a few lines: as §1
Data set [9] in a line: AUC (0 to t) in CD-1 mouse plasma at 25 mg/kg, INH using nebulizer measured at 0.25 to 24 hrs. It counts as ADME, organism-based. More on the design: time lower 0.25 hrs, dose 25 mg/kg, time upper 24 hrs, route inh. To be noted: in vivo, inhaled_or_intranasal. The procedure, abridged: as §1
Data set [10] in a line: Observed apparent volume of distribution in CD-1 mouse plasma at 25 mg/kg, INH using nebulizer measured at 0.25 to 24 hrs. To be noted: in vivo, inhaled_or_intranasal, time 0.25-24 hrs. In kind it is ADME, organism-based. In a few lines:
as §1

Data set [11] in a line: Apparent oral clearance in CD-1 mouse plasma at 25 mg/kg, INH using nebulizer measured at 0.25 to 24 hrs. It counts as ADME, organism-based. As to conditions: time 0.25-24 hrs. In a few lines:
as §1

The nature of data set [12]: Cmax in CD-1 mouse BALF at 25 mg/kg, INH using nebulizer measured at 5 hrs. In kind it is ADME, organism-based, Bronchoalveolar lavage. More on the design: time 5 hrs, dose 25 mg/kg, route inh. As to conditions: in vivo, inhaled_or_intranasal.
Data set [13] is described as follows: AUC (0 to t) in CD-1 mouse BALF at 25 mg/kg, INH using nebulizer measured at 5 hrs. To be noted: in vivo, inhaled_or_intranasal. It counts as ADME, organism-based, Bronchoalveolar lavage. Also noted: dose 25 mg/kg, time 5 hrs, route inh.
Data set [14] in a line: Cmax in CD-1 mouse Epithelial lining fluid at 25 mg/kg, INH using nebulizer measured at 0.25 to 24 hrs. In kind it is ADME, organism-based. Also noted: time lower 0.25 hrs, dose 25 mg/kg, time upper 24 hrs, route inh. To be noted: in vivo, inhaled_or_intranasal. In a few lines: as §1
Data set [15] is described as follows: AUC (0 to t) in CD-1 mouse Epithelial lining fluid at 25 mg/kg, INH using nebulizer measured at 0.25 to 24 hrs. It counts as ADME, organism-based. Also noted: time upper 24 hrs, dose 25 mg/kg, time lower 0.25 hrs, route inh. As to conditions: in vivo, inhaled_or_intranasal. The procedure, abridged:
as §1

The nature of data set [16]: Cmax in CD-1 mouse lung at 25 mg/kg, INH using nebulizer measured at 0.25 to 24 hrs. It counts as ADME, organism-based. More on the design: dose 25 mg/kg, time 0.25-24 hrs, route inh. To be noted: inhaled or intranasal. The procedure, abridged:
as §1

Data set [17] in a line: Tmax in CD-1 mouse plasma at 100 mg/kg, po measured at 0.5 to 3 hrs. It counts as ADME, organism-based. To be noted: in vivo, time 0.5-3 hrs. In a few lines:
(§2)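 Male CD-1 mice, 4 weeks old, given 100 mg/kg by intragastric gavage in DOPS liposomal formulation (1 mM DOPS final). Tail-vein blood sampled at 0.5, 1 and 3 h; terminal heart blood, BALF and lungs at 5 h. EDTA plasma kept at −80 °C until analysis; parameters by non-compartmental analysis.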

The nature of data set [18]: Cmax in CD-1 mouse plasma at 100 mg/kg, po measured at 0.5 to 3 hrs. In kind it is ADME, organism-based. More on the design: time 0.5-3 hrs, dose 100 mg/kg, route po. As to conditions: in vivo. In a few lines: as §2
Data set [19] can be described thus: AUC (0 to t) in CD-1 mouse plasma at 100 mg/kg, po measured at 0.5 to 3 hrs. Also noted: time lower 0.5 hrs, dose 100 mg/kg, time upper 3 hrs, route po. As to conditions: in vivo. It counts as ADME, organism-based. In a few lines: as §2
The nature of data set [20]: Observed apparent volume of distribution in CD-1 mouse plasma at 100 mg/kg, po measured at 0.5 to 3 hrs. To be noted: in vivo, time 0.5-3 hrs. In kind it is ADME, organism-based. The procedure, abridged: as §2
Data set [21] is described as follows: Half life in CD-1 mouse plasma at 100 mg/kg, po measured at 0.5 to 3 hrs. In kind it is ADME, organism-based. As to conditions: in vivo, time 0.5-3 hrs. The procedure, abridged: as §2
The nature of data set [22]: MRT in CD-1 mouse plasma at 100 mg/kg, po measured at 0.5 to 3 hrs. In kind it is ADME, organism-based. As to conditions: in vivo, time 0.5-3 hrs. The procedure, abridged: as §2
A short description of data set [23]: Oral bioavailability in CD-1 mouse at 100 mg/kg measured at 0.5 to 3 hrs. In kind it is ADME, organism-based. As to conditions: in vivo, time 0.5-3 hrs. The procedure, abridged:
as §2

As for `CC(C)(C)OC(=O)Nc1cccn(C(CC2CC2)C(=O)N[C@@H](C[C@@H]2CCNC2=O)C(=O)C(=O)NCc2ccccc2)c1=O` (mixture of isomers), the EC50 – broadly, the concentration that produces a half-maximal response – in data set [1] was 4 µM.
Regarding `CC(C)(C)OC(=O)Nc1cccn([C@@H](CC2CC2)C(=O)N[C@@H](C[C@@H]2CCNC2=O)C(=O)C(=O)NCc2ccccc2)c1=O`, the concentration giving a half-maximal response (EC50) is 2400 nM in [2], 1300 nM in [3], 3.4 µM in data set [4] and 840 nM in data set [5]. Moreover, the CC50 (commonly the concentration that lowers cell viability or growth by half) in data set [6] is over 100 µM. For the same compound, the Tmax (commonly the time from dosing to the highest level) is 19.8 min in [7] and 2.5 h in data set [17]. Besides, the peak concentration (Cmax) (in general, the peak of the concentration-time curve) came to 236.47 ng/mL in data set [8]; 2330.33 ng/mL in data set [12]; 433.52 µg/mL in data set [14]; 262000 ng/g in data set [16]; 357 ng/mL in data set [18]. Besides, the AUCt in [9] was 2896.63 ng·h/mL; in data set [13], 5162.2 ng·h/mL; in data set [15], 1042.34 µg·h/mL; in [19], 1061.49 ng·h/mL. The Vz/F is 141.07 L/kg in data set [10] and 131.34 L/kg in data set [20]. Moreover, the apparent clearance CL/F – broadly, clearance divided by bioavailability, as obtained after extravascular dosing – in data set [11] was 83.9 mL/min/kg. This compound came in with a t1/2 in data set [21] of 1.3 h. Besides, the MRT (in general, the average time that molecules of a dose stay in the body) in [22] came out at 2.57 h. The bioavailability (as a rule, the share of a dose that reaches the circulation, judged against a reference dose that is usually intravenous) in data set [23] stood at 17%.

Values taken from ChEMBL document CHEMBL5108058 (J Med Chem, 2022).
